Experimental data published in ChEMBL document CHEMBL4808188, “Development of BET inhibitors as potential treatments for cancer: A search for structural diversity” (Bioorg Med Chem Lett, 2021).
≈ marks a conversion by molar mass, not a printed value.

What was measured:
[1] = target: T1, Bromodomain-containing protein 4 (Homo sapiens, UniProt O60885); assay: Inhibition of BRD4 (unknown origin)
Summary of the method: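 BRD4 binding assay; IC50 in nM, reported as mean ± SEM.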

[2] = target: T1, Bromodomain-containing protein 4; assay: Inhibition of BRD4 (unknown origin) assessed as reduction in c-Myc expression
Summary of the method: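 Functional c-Myc assay with MYC expression as the read-out; IC50 in nM, reported as mean ± SEM.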

[3] = Antiproliferative activity against Velcade-resistant human JJN-3R cells assessed as reduction in cell viability; format: functional, cell-based
Summary of the method: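 Multiple myeloma cell proliferation assay in the Velcade-resistant JJN3R line; IC50 taken from proliferation.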

[4] = Metabolic stability in human liver microsomes assessed as half life measured upto 120 mins; format: ADME, Microsome
[5] = Metabolic stability in rat liver microsomes assessed as half life measured upto 120 mins; format: ADME, Microsome
[6] = Metabolic stability in mouse liver microsomes assessed as half life measured upto 120 mins; format: ADME, Microsome
[7] = Metabolic stability in dog liver microsomes assessed as half life measured upto 120 mins; format: ADME, Canis lupus familiaris, Microsome; settings: for half-life: liver microsomes
[8] = Metabolic stability in monkey liver microsomes assessed as half life measured upto 120 mins; format: ADME, Macaca mulatta, Microsome; settings: rhesus monkey
[9] = Permeability of the compound at pH 7.4 by PAMPA; format: ADME; settings: read-out: permeability
Summary of the method: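 PAMPA run at pH 7.4; permeability reported in nm/sec.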

[10] = Protein binding in human serum assessed as free fraction; format: ADME, cell-free
[11] = Antitumor activity against human JJN-3R cells xenografted in mouse assessed as tumor growth inhibition at 4 mg/kg, po qd administered for 7 days beginning 8 days after tumor-cell implantation; format: functional; settings: 168 h, time 7 day, read-out: TGI
Summary of the method: (§1)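 JJN3R multiple myeloma xenograft in mice. Oral dosing once daily for 7 days began 8 days after tumor-cell implantation, on established tumors. Read-out was % tumor growth inhibition, and the minimum efficacious dose was identified.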

[12] = Solubility of the compound in phosphate buffer at pH 6.5; format: physicochemical
Summary of the method: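 Solubility measured in 50 mM phosphate buffer at pH 6.5; reported in µg/mL.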

[13] = AUC (0 to 24 hrs) in mouse at 3 mg/kg, po measured for 24 hrs; format: ADME, organism-based; design: route oral, time 24 hrs, dose 3 mg/kg; settings: in vivo
[14] = Antitumor activity against human JJN-3R cells xenografted in mouse assessed as tumor growth inhibition at 1 mg/kg, po qd administered for 7 days beginning 8 days after tumor-cell implantation; format: functional; settings: 168 h, time 7 day, read-out: TGI; summary of the method: as §1
[15] = Antitumor activity against human JJN-3R cells xenografted in po dosed mouse assessed as tumor growth inhibition administered qd for 7 days beginning 8 days after tumor-cell implantation; format: functional; settings: 168 h, time 7 day, read-out: MED; summary of the method: as §1
[16] = Antitumor activity against human JJN-3R cells xenografted in mouse assessed as tumor growth inhibition at 2 mg/kg, po qd administered for 7 days beginning 8 days after tumor-cell implantation; format: functional; settings: 168 h, time 7 day, read-out: TGI; summary of the method: as §1

[2H]C([2H])([2H])c1nnn(C)c1-c1cnc2c3ccc(C(C)(C)O)cc3n([C@H](c3ccc(Cl)cn3)C3CCOCC3)c2c1
IC50 [1]: 1 nM
IC50 [2]: 1.2 nM
IC50 [3]: 4.8 nM
half-life [4]: 55 min
half-life [5]: 62 min
half-life [6]: 35 min
half-life [7]: 61 min
half-life [8]: 37 min
Papp [9]: 61 ×10⁻⁶ cm/s
fraction unbound [10]: 0.06
inhibition in vivo at 4 mg/kg [11]: 76%

[2H]C([2H])([2H])c1nnn(C)c1-c1cnc2c3ccc(C(C)(C)O)c(F)c3n([C@H](c3ncccc3F)C3CCOCC3)c2c1
IC50 [1]: 0.6 nM
IC50 [2]: 0.9 nM
IC50 [3]: 1.7 nM
half-life [4]: 75 min
half-life [5]: 47 min
half-life [6]: 16 min
half-life [7]: 37 min
half-life [8]: 22 min
Papp [9]: 42 ×10⁻⁶ cm/s
fraction unbound [10]: 0.06
solubility [12]: 91 µg/mL (≈ 170 µM)
AUC(0-t) at 24 h [13]: 10.9 µM·h
inhibition in vivo at 1 mg/kg [14]: 91%
minimal effective dose [15]: 1 mg/kg

Cc1cc([C@H](C2CCOCC2)n2c3cc(C(C)(C)O)ccc3c3ncc(-c4c(C)nnn4C)cc32)n(C)n1
IC50 [1]: 2.3 nM
IC50 [2]: 7.1 nM
IC50 [3]: 55 nM
half-life [4]: 83 min
half-life [5]: 59 min
half-life [6]: 50 min
half-life [7]: 52 min
half-life [8]: 36 min
Papp [9]: 15 ×10⁻⁶ cm/s

[2H]C([2H])([2H])c1nnn(C)c1-c1cnc2c3cc(F)c(C(C)(C)O)cc3n([C@H](c3cc(C)on3)C3CCOCC3)c2c1
IC50 [1]: 1.4 nM
IC50 [2]: 2.2 nM
IC50 [3]: 14 nM
half-life [4]: 54 min
half-life [5]: 3 min
half-life [6]: 26 min
half-life [7]: 33 min
half-life [8]: 21 min
Papp [9]: 69 ×10⁻⁶ cm/s

[2H]C([2H])([2H])c1nnn(C)c1-c1cnc2c3ccc(C(C)(C)O)cc3n([C@H](c3cc(C)on3)C3CCOCC3)c2c1
IC50 [1]: 1.2 nM
IC50 [2]: 2.1 nM
IC50 [3]: 9.9 nM
half-life [4]: 64 min
half-life [5]: 33 min
half-life [6]: 30 min
half-life [7]: 75 min
half-life [8]: 37 min
Papp [9]: 26 ×10⁻⁶ cm/s
fraction unbound [10]: 0.14

[2H]C([2H])([2H])c1nnn(C)c1-c1cnc2c3cc(F)c(C(C)(C)O)cc3n([C@H](c3ccccc3)C3CCOCC3)c2c1
IC50 [1]: 0.9 nM
IC50 [2]: 2 nM
IC50 [3]: 6 nM
half-life [4]: 52 min
half-life [5]: 46 min
half-life [6]: 41 min
t1/2 ([7]; microsomes, 2 h): 32 min
half-life [8]: 19 min
Papp [9]: 69 ×10⁻⁶ cm/s
fraction unbound [10]: 0.01
solubility [12]: 4 µg/mL (≈ 7.74 µM)
AUC(0-t) at 24 h [13]: 12.6 µM·h
inhibition in vivo at 4 mg/kg [11]: 78%
inhibition in vivo at 2 mg/kg [16]: 77%

[2H]C([2H])([2H])c1nnn(C)c1-c1cnc2c3ccc(C(C)(C)O)cc3n([C@H](c3ncccc3F)C3CCOCC3)c2c1
IC50 [1]: 0.9 nM
IC50 [2]: 1 nM
IC50 [3]: 3.6 nM
half-life [4]: 79 min
half-life [5]: 48 min
half-life [6]: 24 min
half-life [7]: 36 min
half-life [8]: 22 min
Papp [9]: 27 ×10⁻⁶ cm/s
fraction unbound [10]: 0.04

Cc1cc([C@H](C2CCOCC2)n2c3cc(C(C)(C)O)ccc3c3ncc(-c4c(C)nnn4C)cc32)no1
IC50 [1]: 1.6 nM
IC50 [2]: 2.8 nM
IC50 [3]: 11 nM
half-life [4]: 61 min
half-life [5]: 26 min
half-life [6]: 10 min
half-life [7]: 38 min
half-life [8]: 16 min
Papp [9]: 35 ×10⁻⁶ cm/s

Cc1nnn(C)c1-c1cnc2c3ccc(C(C)(C)O)cc3n(C(c3cnn[nH]3)C3CCOCC3)c2c1 (configuration not stated)
IC50 [1]: 27 nM
IC50 [2]: 210 nM
IC50 [3]: 710 nM
Papp [9]: 12 ×10⁻⁶ cm/s

[2H]C([2H])([2H])c1nnn(C)c1-c1cnc2c3ccc(C(C)(C)O)c(F)c3n([C@H](c3cc(C)on3)C3CCOCC3)c2c1
IC50 [1]: 2 nM
IC50 [2]: 3.9 nM
IC50 [3]: 13 nM
half-life [4]: 79 min
half-life [5]: 30 min
half-life [6]: 30 min
half-life [7]: 52 min
half-life [8]: 23 min
Papp [9]: 80 ×10⁻⁶ cm/s
fraction unbound [10]: 0.16
solubility [12]: 120 µg/mL (≈ 230 µM)
AUC(0-t) at 24 h [13]: 8.7 µM·h
inhibition in vivo at 4 mg/kg [11]: 71%
minimal effective dose [15]: 4 mg/kg

[2H]C([2H])([2H])c1nnn(C)c1-c1cnc2c3c(F)cc(C(C)(C)O)cc3n([C@H](c3cc(C)on3)C3CCOCC3)c2c1
IC50 [2]: 2.8 nM
IC50 [3]: 3.9 nM
half-life [4]: 120 min
half-life [5]: 33 min
half-life [6]: 17 min
half-life [7]: 71 min
half-life [8]: 34 min
Papp [9]: 41 ×10⁻⁶ cm/s
